Experiments:
[1] = target: Histone deacetylase (HDAC1 and HDAC2) (Homo sapiens, UniProt Q13547+Q92769); assay: Inhibition of HDAC1/2 from human HeLa cells nuclear extract by cell free fluorimetric assay; type: cell-based
[2] = tested on: SK-MES-1; assay: Cytotoxicity against human SKMES1 cells after 72 hrs by trypan blue exclusion assay; type: functional, cell-based; conditions: SK-MES-1, 72 h
[3] = tested on: NCI-H69; assay: Cytotoxicity against human NCI-H69 cells after 72 hrs by trypan blue exclusion assay; type: functional, cell-based; conditions: NCI-H69, 72 h
[4] = tested on: DU-145; assay: Cytotoxicity against human DU145 cells after 72 hrs by trypan blue exclusion assay; type: functional, cell-based; conditions: DU-145, 72 h
Procedure, shortened: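 DU-145 prostate cancer cells kept in recommended complete medium at 37 °C, 5% CO₂, passaged 24 h before dosing. Compounds taken from 10 mM DMSO stocks and diluted in DMSO plus fresh medium, final DMSO 0.1%; control wells got fresh medium only. Viability read by trypan blue staining after 72 h. EC₅₀ = concentration giving 50% loss of viability, from duplicate of four simultaneous experiments.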

[5] = Cytotoxicity against human primary lung fibroblasts after 72 hrs by trypan blue exclusion assay; type: ADME, cell-based; conditions: Fibroblast
[6] = tested on: HMEC; assay: Cytotoxicity against HMEC after 72 hrs by trypan blue exclusion assay; type: ADME, cell-based; conditions: Homo sapiens
[7] = target: T1, Protein deacetylase HDAC6 (Homo sapiens, UniProt Q9UBN7); assay: Inhibition of HDAC6 from human HeLa cells nuclear extract by cell free fluorimetric assay
T1 sequence (Q9UBN7 whole entry): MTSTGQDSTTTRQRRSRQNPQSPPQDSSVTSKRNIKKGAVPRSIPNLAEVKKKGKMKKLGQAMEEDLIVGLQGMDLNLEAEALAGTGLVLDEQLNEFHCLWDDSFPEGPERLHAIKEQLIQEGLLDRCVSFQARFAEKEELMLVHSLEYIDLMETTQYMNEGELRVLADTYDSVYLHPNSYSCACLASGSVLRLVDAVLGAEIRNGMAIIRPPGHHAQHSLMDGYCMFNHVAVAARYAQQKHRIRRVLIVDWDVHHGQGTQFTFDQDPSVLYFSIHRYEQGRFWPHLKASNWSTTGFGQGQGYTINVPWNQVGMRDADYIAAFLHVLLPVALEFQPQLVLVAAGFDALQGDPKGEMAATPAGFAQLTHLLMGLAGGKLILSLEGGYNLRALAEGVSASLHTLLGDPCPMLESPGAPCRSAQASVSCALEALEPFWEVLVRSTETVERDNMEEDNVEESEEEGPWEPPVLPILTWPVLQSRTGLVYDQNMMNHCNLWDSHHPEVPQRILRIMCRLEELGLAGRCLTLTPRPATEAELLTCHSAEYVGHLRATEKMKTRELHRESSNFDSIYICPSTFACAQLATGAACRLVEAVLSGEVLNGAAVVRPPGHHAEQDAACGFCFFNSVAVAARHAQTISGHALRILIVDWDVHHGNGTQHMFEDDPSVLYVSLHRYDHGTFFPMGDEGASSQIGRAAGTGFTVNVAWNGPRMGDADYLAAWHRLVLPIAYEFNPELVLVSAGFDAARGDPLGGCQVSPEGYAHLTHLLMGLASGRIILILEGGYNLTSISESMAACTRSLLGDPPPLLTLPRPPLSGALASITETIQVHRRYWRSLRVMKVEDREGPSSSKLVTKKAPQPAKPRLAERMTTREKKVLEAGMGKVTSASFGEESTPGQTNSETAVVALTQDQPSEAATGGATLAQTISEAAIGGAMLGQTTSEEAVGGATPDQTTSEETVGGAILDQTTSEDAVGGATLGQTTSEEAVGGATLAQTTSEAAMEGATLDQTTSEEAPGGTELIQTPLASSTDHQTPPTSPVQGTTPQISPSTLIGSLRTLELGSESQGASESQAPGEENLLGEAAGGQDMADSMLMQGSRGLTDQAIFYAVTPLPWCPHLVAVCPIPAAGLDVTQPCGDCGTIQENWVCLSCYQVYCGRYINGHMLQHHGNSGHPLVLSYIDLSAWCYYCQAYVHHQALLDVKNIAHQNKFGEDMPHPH

[8] = target: T2, Histone deacetylase 8 (Homo sapiens, UniProt Q9BY41); assay: Inhibition of HDAC8 from human HeLa cells nuclear extract by cell free fluorimetric assay
T2 sequence (Q9BY41 whole entry): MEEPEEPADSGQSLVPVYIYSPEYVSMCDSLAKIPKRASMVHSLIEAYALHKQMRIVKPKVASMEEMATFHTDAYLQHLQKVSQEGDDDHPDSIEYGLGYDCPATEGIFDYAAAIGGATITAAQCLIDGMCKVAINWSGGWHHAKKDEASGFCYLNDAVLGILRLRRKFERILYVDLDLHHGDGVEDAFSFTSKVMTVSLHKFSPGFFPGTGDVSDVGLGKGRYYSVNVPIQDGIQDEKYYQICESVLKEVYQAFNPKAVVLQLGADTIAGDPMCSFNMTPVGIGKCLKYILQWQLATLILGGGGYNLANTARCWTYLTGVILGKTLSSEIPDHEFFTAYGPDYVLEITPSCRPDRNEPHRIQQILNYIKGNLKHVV

| IC50 [1] [nM] | IC50 [7] [nM] | IC50 [8] [µM] | Structure (SMILES) | EC50 [2] [µM] | EC50 [3] [µM] | EC50 [4] [µM] | EC50 [5] [µM] | EC50 [6] [µM] |
| --- | --- | --- | --- | --- | --- | --- | --- | --- |
| 55.6 | – | – | CC[C@H]1OC(=O)[C@H](C)[C@@H](O[C@H]2C[C@@](C)(OC)[C@@H](O)[C@H](C)O2)[C@H](C)[C@@H](O[C@@H]2O[C@H](C)C[C@H](N(C)Cc3ccc(-c4cn(CCCCCCCC(=O)NO)nn4)cc3)[C@H]2O)[C@](C)(OC)C[C@@H](C)C(=O)[C@H](C)[C@@H](O)[C@]1(C)O | 4.89 | 5.67 | 6.97 | > 10 | > 10 |
| 44.3 | – | – | CC[C@H]1OC(=O)[C@H](C)[C@@H](O)[C@H](C)[C@@H](O[C@@H]2O[C@H](C)C[C@H](N(C)Cc3ccc(-c4cn(CCCCCC(=O)NO)nn4)cc3)[C@H]2O)[C@](C)(OC)C[C@@H](C)C(=O)[C@H](C)[C@@H](O)[C@]1(C)O | 1.95 | 1.92 | 3.29 | > 10 | > 10 |
| 223.4 | – | – | CC[C@H]1OC(=O)[C@H](C)[C@@H](O[C@H]2C[C@@](C)(OC)[C@@H](O)[C@H](C)O2)[C@H](C)[C@@H](O[C@@H]2O[C@H](C)C[C@H](N(C)Cc3ccc(-c4cn(CCCCCCCCCC(=O)NO)nn4)cc3)[C@H]2O)[C@](C)(OC)C[C@@H](C)C(=O)[C@H](C)[C@@H](O)[C@]1(C)O | – | – | – | – | – |
| 169.8 | – | – | CC[C@H]1OC(=O)[C@H](C)[C@@H](O[C@H]2C[C@@](C)(OC)[C@@H](O)[C@H](C)O2)[C@H](C)[C@@H](O[C@@H]2O[C@H](C)C[C@H](N(C)Cc3ccc(-c4cn(CCCCCCCCC(=O)NO)nn4)cc3)[C@H]2O)[C@](C)(OC)C[C@@H](C)C(=O)[C@H](C)[C@@H](O)[C@]1(C)O | 7.12 | 7.29 | 8.14 | > 10 | > 10 |
| 1.9 | 148 | – | CC[C@H]1OC(=O)[C@H](C)[C@@H](O)[C@H](C)[C@@H](O[C@@H]2O[C@H](C)C[C@H](N(C)Cc3ccc(-c4cn(CCCCCCC(=O)NO)nn4)cc3)[C@H]2O)[C@](C)(OC)C[C@@H](C)C(=O)[C@H](C)[C@@H](O)[C@]1(C)O | 1.28 | 1.49 | 1.05 | > 10 | > 10 |
| 109.8 | – | – | CC[C@H]1OC(=O)[C@H](C)[C@@H](O)[C@H](C)[C@@H](O[C@@H]2O[C@H](C)C[C@H](N(C)Cc3ccc(NC(=O)CCCCCCC(=O)NO)cc3)[C@H]2O)[C@](C)(O)C[C@@H](C)CN(C)[C@H](C)[C@@H](O)[C@]1(C)O [DESCLASINOSE AZITHROMYCINARYLALKYL HYDROXAMATE] | – | – | < 25 | – | – |
| 123 | – | – | CC[C@H]1OC(=O)[C@H](C)[C@@H](O)[C@H](C)[C@@H](O[C@@H]2O[C@H](C)C[C@H](N(C)Cc3ccc(-c4cn(CCCCCCCC(=O)NO)nn4)cc3)[C@H]2O)[C@](C)(OC)C[C@@H](C)C(=O)[C@H](C)[C@@H](O)[C@]1(C)O | 4.45 | 5.09 | 5.78 | > 10 | > 10 |
| 88.8 | – | 3.74 | CC[C@H]1OC(=O)[C@H](C)[C@@H](O)[C@H](C)[C@@H](O[C@@H]2O[C@H](C)C[C@H](N(C)Cc3ccc(-c4cn(CCCCCC(=O)NO)nn4)cc3)[C@H]2O)[C@](C)(O)C[C@@H](C)CN(C)[C@H](C)[C@@H](O)[C@]1(C)O | 1.68 | 1.77 | 1.24 | > 10 | > 10 |
| 72.4 | – | 6.78 | CC[C@H]1OC(=O)[C@H](C)[C@@H](O)[C@H](C)[C@@H](O[C@@H]2O[C@H](C)C[C@H](N(C)Cc3ccc(-c4cn(CCCCCCCC(=O)NO)nn4)cc3)[C@H]2O)[C@](C)(O)C[C@@H](C)CN(C)[C@H](C)[C@@H](O)[C@]1(C)O | 4.67 | 3.99 | 5.68 | > 10 | > 10 |
| 37 | – | – | CC[C@H]1OC(=O)[C@H](C)[C@@H](O[C@H]2C[C@@](C)(OC)[C@@H](O)[C@H](C)O2)[C@H](C)[C@@H](O[C@@H]2O[C@H](C)C[C@H](N(C)Cc3ccc(-c4cn(CCCCCC(=O)NO)nn4)cc3)[C@H]2O)[C@](C)(OC)C[C@@H](C)C(=O)[C@H](C)[C@@H](O)[C@]1(C)O | 2.15 | 2.67 | 2.98 | > 10 | > 10 |
| 226.7 | – | – | CC[C@H]1OC(=O)[C@H](C)[C@@H](O[C@H]2C[C@@](C)(OC)[C@@H](O)[C@H](C)O2)[C@H](C)[C@@H](O[C@@H]2O[C@H](C)C[C@H](N(C)Cc3ccc(-c4cn(CCCCCCCCCC(=O)NO)nn4)cc3)[C@H]2O)[C@](C)(O)C[C@@H](C)CN(C)[C@H](C)[C@@H](O)[C@]1(C)O | – | – | – | – | – |
| 58.9 | – | 7.13 | CC[C@H]1OC(=O)[C@H](C)[C@@H](O[C@H]2C[C@@](C)(OC)[C@@H](O)[C@H](C)O2)[C@H](C)[C@@H](O[C@@H]2O[C@H](C)C[C@H](N(C)Cc3ccc(-c4cn(CCCCCCCC(=O)NO)nn4)cc3)[C@H]2O)[C@](C)(O)C[C@@H](C)CN(C)[C@H](C)[C@@H](O)[C@]1(C)O | 4.89 | 4.56 | 5.89 | > 10 | > 10 |
| 107.1 | – | – | CC[C@H]1OC(=O)[C@H](C)[C@@H](O[C@H]2C[C@@](C)(OC)[C@@H](O)[C@H](C)O2)[C@H](C)[C@@H](O[C@@H]2O[C@H](C)C[C@H](N(C)Cc3ccc(NC(=O)CCCCCCC(=O)NO)cc3)[C@H]2O)[C@](C)(O)C[C@@H](C)CN(C)[C@H](C)[C@@H](O)[C@]1(C)O [AZITHROMYCINARYLALKYLHYDROXAMIC ACID] | – | – | > 25 | – | – |
| 145.5 | – | 11.1 | CC[C@H]1OC(=O)[C@H](C)[C@@H](O[C@H]2C[C@@](C)(OC)[C@@H](O)[C@H](C)O2)[C@H](C)[C@@H](O[C@@H]2O[C@H](C)C[C@H](N(C)Cc3ccc(-c4cn(CCCCCCCCC(=O)NO)nn4)cc3)[C@H]2O)[C@](C)(O)C[C@@H](C)CN(C)[C@H](C)[C@@H](O)[C@]1(C)O | 7.54 | 8.45 | > 10 | > 10 | > 10 |
| 91.6 | – | 4.73 | CC[C@H]1OC(=O)[C@H](C)[C@@H](O[C@H]2C[C@@](C)(OC)[C@@H](O)[C@H](C)O2)[C@H](C)[C@@H](O[C@@H]2O[C@H](C)C[C@H](N(C)Cc3ccc(-c4cn(CCCCCC(=O)NO)nn4)cc3)[C@H]2O)[C@](C)(O)C[C@@H](C)CN(C)[C@H](C)[C@@H](O)[C@]1(C)O | 1.79 | 1.92 | 1.45 | > 10 | > 10 |
| – | – | – | O=C(CCCCCCC(=O)Nc1ccccc1)NO [VORINOSTAT] | – | – | 2.12 | – | – |

— ChEMBL document CHEMBL1139366, “Non-peptide macrocyclic histone deacetylase inhibitors” (J Med Chem, 2009)
